From ChEMBL document CHEMBL1138097, “Lysine sulfonamides as novel HIV-protease inhibitors: Nepsilon-acyl aromatic alpha-amino acids” (Bioorg Med Chem Lett, 2006)

Assays:
[1] = target: Human immunodeficiency virus type 1 protease (Human immunodeficiency virus 1, UniProt Q72874); experiment: Inhibition of HIV aspartyl protease
Method in brief: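 Assayed on purified HIV protease with a fluorescence rate readout (RFU/min). IC50 was taken from a dose–response curve. Ki came from fitting initial rates (200–600 s) to a tight-binding equation that accounts for protease concentration. Values are means of at least two experiments.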

[2] = system: Human immunodeficiency virus 1; experiment: Antiviral activity against HIV1 NL4-3 in MT4 cells; format: functional, organism-based; details: Human immunodeficiency virus 1, NL4-3, MT4
Method in brief: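 Whole-cell cytopathic assay in MT-4 cells infected with the molecular clone HIV-1 NL4-3. EC50 is the mean of at least two experiments.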

[3] = system: Human immunodeficiency virus 1; experiment: Antiviral activity against HIV1 multi PI resistant strain 4596; format: functional, organism-based; details: Human immunodeficiency virus 1, 4596
Method in brief: (§1)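 EC50 values come from a whole-cell cytopathic anti-viral assay, reported as the mean of at least three experiments. For line 2, the multi-PI-resistant strain 4596 carries protease mutations 82T, 84V, 10R and 63P. For line 1, the saquinavir-resistant strain SaqR carries protease mutations 48V and 90M.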

[4] = system: Human immunodeficiency virus 1; experiment: Antiviral activity against HIV1 Saquinavir resistant strain SaqR; format: functional, organism-based; details: Human immunodeficiency virus 1, SaqR; method in brief: as §1

| SMILES | IC50 [1] | EC50 [2] | EC50 [3] | EC50 [4] |
| --- | --- | --- | --- | --- |
| CC(C)CN([C@H](CO)CCCCNC(=O)[C@@H](NC(=O)c1ccccn1)C(c1ccccc1)c1ccccc1)S(=O)(=O)c1ccc(N)cc1 | 0.46 nM | 68 nM | 161 nM |  |
| CC(C)CN([C@H](CO)CCCCNC(=O)[C@@H](NC(=O)N1CCOCC1)C(c1ccccc1)c1ccccc1)S(=O)(=O)c1ccc(N)cc1 | 0.51 nM | 78 nM |  |  |
| COC(=O)N[C@@H](C(=O)NCCCC[C@@H](CO)N(CC(C)C)S(=O)(=O)c1ccc(N)cc1)C(c1ccccc1)c1ccccc1 | 13 nM | 850 nM |  |  |
| CC(C)CN([C@H](CO)CCCCNC(=O)[C@@H](NC(=O)c1ccncc1)C(c1ccccc1)c1ccccc1)S(=O)(=O)c1ccc(N)cc1 | 0.65 nM | 32 nM | 26 nM |  |
| Cc1ncccc1C(=O)N[C@H](C(=O)NCCCC[C@@H](CO)N(CC(C)C)S(=O)(=O)c1ccc(N)cc1)C(c1ccccc1)c1ccccc1 | 0.4 nM | 42 nM | 36 nM |  |
| CC(=O)N[C@H](C(=O)NCCCC[C@@H](CO)N(CC(C)C)S(=O)(=O)c1ccc(N)cc1)C(c1ccccc1)c1ccccc1 | 1.5 nM | 66 nM | 66 nM |  |
| CC(C)CN([C@H](CO)CCCCNC(=O)[C@@H](N)C(c1ccccc1)c1ccccc1)S(=O)(=O)c1ccc(N)cc1 | 0.5 nM | 44 nM | 43 nM |  |
| COc1cc(C(=O)N[C@@H](C(=O)NCCCC[C@@H](CO)N(CC(C)C)S(=O)(=O)c2ccc(N)cc2)C(c2ccccc2)c2ccccc2)ccc1O | 0.5 nM | 14 nM | 23 nM |  |
| CC(C)CN([C@H](CO)CCCCNC(=O)[C@@H](NC(=O)c1ncccc1O)C(c1ccccc1)c1ccccc1)S(=O)(=O)c1ccc(N)cc1 | 0.9 nM | 153 nM | 186 nM |  |
| CC(C)CN([C@H](CO)CCCCNC(=O)[C@@H](NC(=O)OCc1ccccn1)C(c1ccccc1)c1ccccc1)S(=O)(=O)c1ccc(N)cc1 | 0.12 nM | 17 nM | 18 nM | 14 nM |
| COC(=O)N[C@H](Cc1cccc2ccccc12)C(=O)NCCCC[C@@H](CO)N(CC(C)C)S(=O)(=O)c1ccc(N)cc1 | 1.2 nM | 120 nM |  |  |
| COC(=O)N[C@H](Cc1ccc2ccccc2c1)C(=O)NCCCC[C@@H](CO)N(CC(C)C)S(=O)(=O)c1ccc(N)cc1 | 1.2 nM | 258 nM |  |  |
| COC(=O)N[C@H](Cc1ccccc1-c1ccccc1)C(=O)NCCCC[C@@H](CO)N(CC(C)C)S(=O)(=O)c1ccc(N)cc1 | 0.521 nM | 200 nM |  |  |
| COC(=O)N[C@H](Cc1ccccc1)C(=O)NCCCC[C@@H](CO)N(CC(C)C)S(=O)(=O)c1ccc(N)cc1 | 12 nM | 2000 nM |  |  |
| COC(=O)N[C@@H](C(=O)NCCCC[C@@H](CO)N(CC(C)C)S(=O)(=O)c1ccc(N)cc1)c1ccccc1 | > 300 nM |  |  |  |
| COC(=O)N[C@H](CCc1ccccc1)C(=O)NCCCC[C@@H](CO)N(CC(C)C)S(=O)(=O)c1ccc(N)cc1 | 40 nM | 9000 nM |  |  |
| COC(=O)N(C)[C@H](Cc1ccccc1)C(=O)NCCCC[C@@H](CO)N(CC(C)C)S(=O)(=O)c1ccc(N)cc1 | 6.5 nM | 1000 nM |  |  |
| CC(C)CN([C@H](CO)CCCCNC(=O)[C@@H](NC(=O)c1cccnc1)C(c1ccccc1)c1ccccc1)S(=O)(=O)c1ccc(N)cc1 | 0.68 nM | 39 nM | 25 nM |  |

| SMILES | IC50 [1] | EC50 [2] | EC50 [3] | EC50 [4] |
| --- | --- | --- | --- | --- |
| CC(C)CN([C@H](CO)CCCCNC(=O)[C@@H](NC(=O)OCc1cccnc1)C(c1ccccc1)c1ccccc1)S(=O)(=O)c1ccc(N)cc1 | 0.48 nM | 18 nM | 18 nM |  |
| COC(=O)N[C@@H](C(=O)NCCCC[C@H](CO)N(CC(C)C)S(=O)(=O)c1ccc(N)cc1)C(c1ccccc1)c1ccccc1 | > 300 nM | > 100000 nM |  |  |
| CC(C)CN([C@H](CO)CCCCNC(=O)[C@@H](NC(=O)Cc1cccnc1)C(c1ccccc1)c1ccccc1)S(=O)(=O)c1ccc(N)cc1 | 0.24 nM | 194 nM | 128 nM |  |
| CC(C)CN([C@H](CO)CCCCNC(=O)[C@@H](NC(=O)c1cccc(O)c1)C(c1ccccc1)c1ccccc1)S(=O)(=O)c1ccc(N)cc1 | 0.4 nM | 64 nM | 30 nM |  |
| CC(C)CN([C@H](CO)CCCCNC(=O)[C@@H](NC(=O)c1ccc(O)c([N+](=O)[O-])c1)C(c1ccccc1)c1ccccc1)S(=O)(=O)c1ccc(N)cc1 | 0.56 nM | 55 nM | 35 nM |  |
| COC(=O)N[C@H](C(=O)NCCCC[C@H](CO)N(CC(C)C)S(=O)(=O)c1ccc(N)cc1)C(c1ccccc1)c1ccccc1 | 25 nM | 3000 nM |  |  |
| CC(C)CN([C@H](CO)CCCCNC(=O)[C@@H](NC(=O)C1CC1)C(c1ccccc1)c1ccccc1)S(=O)(=O)c1ccc(N)cc1 | 0.43 nM | 25 nM | 46 nM | 17 nM |
| CC(C)CN([C@H](CO)CCCCNC(=O)[C@@H](NC(=O)N(C)C)C(c1ccccc1)c1ccccc1)S(=O)(=O)c1ccc(N)cc1 | 0.44 nM | 62 nM | 56 nM |  |
| CC(C)CN([C@H](CO)CCCCNC(=O)[C@@H](NC(=O)c1cnccc1O)C(c1ccccc1)c1ccccc1)S(=O)(=O)c1ccc(N)cc1 | 0.5 nM |  |  |  |
| CC(C)CN([C@H](CO)CCCCNC(=O)[C@@H](NC(=O)C1CCCCC1)C(c1ccccc1)c1ccccc1)S(=O)(=O)c1ccc(N)cc1 | < 3.8 nM | 93 nM | 186 nM |  |
| CC(C)CN([C@H](CO)CCCCNC(=O)[C@@H](NC(=O)c1ccc[nH]1)C(c1ccccc1)c1ccccc1)S(=O)(=O)c1ccc(N)cc1 | 0.43 nM | 34 nM | 51 nM |  |
| CC(C)CN([C@H](CO)CCCCNC(=O)[C@@H](NC(=O)c1ccc([N+](=O)[O-])c(O)c1)C(c1ccccc1)c1ccccc1)S(=O)(=O)c1ccc(N)cc1 | 0.33 nM | 16 nM | 10 nM |  |
| CC(C)CN([C@H](CO)CCCCNC(=O)[C@@H](NC(=O)OCc1ccncc1)C(c1ccccc1)c1ccccc1)S(=O)(=O)c1ccc(N)cc1 | 0.39 nM | 20 nM | 13 nM | 4 nM |
| CC(C)CN([C@H](CO)CCCCNC(=O)[C@@H](NC(=O)c1ccccc1O)C(c1ccccc1)c1ccccc1)S(=O)(=O)c1ccc(N)cc1 | 0.63 nM | 64 nM | 134 nM |  |
| CC(C)CN([C@H](CO)CCCCNC(=O)[C@@H](NC(=O)c1ccc(O)cc1)C(c1ccccc1)c1ccccc1)S(=O)(=O)c1ccc(N)cc1 | 0.53 nM | 88 nM | 34 nM |  |
| CC(C)CN([C@H](CO)CCCCNC(=O)[C@@H](NC(=O)OC(C)(C)C)C(c1ccccc1)c1ccccc1)S(=O)(=O)c1ccc(N)cc1 | 0.4 nM | 41 nM | 290 nM |  |
| COC(=O)N[C@H](C(=O)NCCCC[C@@H](CO)N(CC(C)C)S(=O)(=O)c1ccc(N)cc1)C(c1ccccc1)c1ccccc1 [PPL-100] | 0.5 nM |  | 38 nM | 19 nM |
